Source: PubChem BioAssay (several laboratories)
Hits are enriched below; roughly 4.5% of the tested compounds scored in any of these assays.
RGS4 pot: potentiators or activators of RGS4. HEK293 M3R/inducible RGS4, carbachol calcium flux Fluo4; hits give low values. B-score at 10 µM. 310,000 tested, 0.92% active. AID 463111;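 active means B-score of the integrated calcium signal more than 4 SD below the library mean, with starting fluorescence not abnormally high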;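 further: negative B-score means reduced calcium response which marks RGS4 activation or potentiation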
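Test system: HEK293 cells with stable M3R and inducible RGS4; also added: carbachol at ECmax as muscarinic agonist stimulus; schedule: dye loading 30 min 37 °C, buffer rest 30 min RT; technique: kinetic calcium fluorescence imaging with Fluo4-AM dye, 2 µM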
MrgX1 agonist: human MrgX1 receptor agonism, primary screen; B-score at 10 µM; MrgX1-HEK293 cells, Fluo-4 calcium fluorescence, agonist mode; hits give high values; 310,000 tested, 0.44% active; Q96LB2;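 active means calcium response B-score plate-corrected fluorescence ratio at least 3 library SD, with starting fluorescence B-score inside 5 SD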
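Material: HEK293 cells stably expressing human MrgX1 receptor | Quantity: 15,000 cells per well | Times: Cells plated overnight, dye loaded 0.5 h 37 °C, 0.5 h room temperature | Measured by: Kinetic Fluo-4 NW fluorescence of intracellular calcium | Control set: Positive and negative controls per plate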
MrgX1 antagonist: human MrgX1 receptor antagonism, primary screen; Q96LB2; MRGX1-HEK293 calcium flux, Fluo-4, BAM8-22 antagonism; hits give low values; B-score at 10 µM; 310,000 tested, 1.3% active; AID 588676;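 active means calcium-response B-score plate-corrected more than 3 library SD below zero, starting fluorescence within 5 deviations, no agonist response on first addition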;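 further: peak minus trough fluorescence over baseline after final BAM8-22 challenge near maximal dose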
RGS4 inh: inhibitors of human RGS4 | HEK293 M3R/RGS4 inducible, Fluo-4 calcium flux; hits give high values; triggered by carbachol at its EC20 | 310,000 tested, 0.45% active | B-score at 10 µM | P49798;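 active means B-score, a plate-corrected calcium signal, over three deviations above library mean, with baseline fluorescence within five deviations of library mean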;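 further: RGS4 expression induced by doxycycline in cells with stable M3 receptor; B-score is computed from the integrated fluorescence ratio over baseline after carbachol; higher B-score means a larger calcium signal and so more RGS4 inhibition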
Target sequence (P49798 whole entry, looked up): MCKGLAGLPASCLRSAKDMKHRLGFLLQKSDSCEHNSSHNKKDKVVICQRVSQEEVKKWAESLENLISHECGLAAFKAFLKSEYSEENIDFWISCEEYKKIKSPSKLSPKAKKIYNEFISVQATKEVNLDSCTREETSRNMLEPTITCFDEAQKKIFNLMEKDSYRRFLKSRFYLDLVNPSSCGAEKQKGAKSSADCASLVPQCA
PHOSPHO1 inh: inhibitors of human PHOSPHO1 phosphatase | Q8TCT1 | recombinant PHOSPHO1, absorbance phosphatase assay | inhibition, % at 13.3 µM | 290,000 tested, 1.1% active | AID 1565; in the data active means inhibition above about 60%
Target sequence (Q8TCT1 whole entry, looked up): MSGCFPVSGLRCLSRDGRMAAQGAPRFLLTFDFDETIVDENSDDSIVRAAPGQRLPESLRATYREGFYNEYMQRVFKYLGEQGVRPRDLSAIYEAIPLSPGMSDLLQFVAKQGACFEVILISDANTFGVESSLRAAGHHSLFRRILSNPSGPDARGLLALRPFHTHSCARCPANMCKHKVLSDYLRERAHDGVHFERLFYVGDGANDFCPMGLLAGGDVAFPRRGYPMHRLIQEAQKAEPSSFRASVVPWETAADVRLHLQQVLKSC
MrgX1 allo act: allosterically activates human MrgX1 receptor signaling | Q96LB2 | MrgX1-HEK293, Fluo-4 calcium flux, FDSS; hits give high values | B-score at 10 µM | 310,000 tested, 0.63% active;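 active means plate-corrected calcium response at least 3 library SD above typical, normal starting fluorescence, not activating the receptor alone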;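 further: compound read alongside a low EC10 to EC30 dose of BAM8-22 agonist; peak minus trough fluorescence over baseline measured at the second addition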
RGS4 block valid: validation of RGS4 inhibitors; shares compounds with RGS4 inh; HEK293 M3R/RGS4, carbachol calcium Fluo-4 fluorescence; carbachol added at its EC20; 0 = buffer wells, 100 = carbachol control; calcium response, % at 10 µM; 1,700 tested, 65% active;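 active means duplicate-averaged calcium response above the buffer-only control mean plus 5 SD of those controls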;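 further: integrated fluorescence ratio F max minus min over baseline F0; higher response in RGS4-induced cells means RGS4 inhibition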
M3R Ca ctr: non-induced cell nonspecific activity of RGS4 inhibitors | activity (percent), % at 10 µM | 1,900 tested, 20% active | shares compounds with RGS4 inh | HEK293 M3R non-induced, carbachol calcium Fluo-4; submaximal (EC20) carbachol stimulus; buffer wells 0%, carbachol control wells 100%; call rule not given here;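 further: RGS4 induction absent so cells express M3R without RGS4; higher means more calcium signal and flags a non-specific hit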
RGS4 inh ctr2: signal in non-induced cells without carbachol, RGS4 inhibitor counter-screen. shares compounds with RGS4 inh. HEK293 M3R/RGS4 non-induced, Fluo-4 calcium, no carbachol; normalised: buffer wells 0%, carbachol wells 100%. calcium response (agonist-mode artifact), % at 10 µM. 1,900 tested, 22% active;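 active means duplicate-averaged calcium rise in uninduced cells above buffer wells' mean plus 5 SD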
MrgX1 ag reconf: confirmation of human MrgX1 receptor agonists. shares compounds with MrgX1 agonist. MrgX1-HEK293, Fluo-4 calcium fluorescence, FDSS. activation, % at 10 µM. 600 tested, 78% active. AID 602412;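 active means calcium signal rise, corrected for plate position, at least 3 library SD high, with starting brightness within 5 such deviations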
MrgX1 allo conf: confirmation of human MrgX1 receptor positive allosteric modulators. shares compounds with MrgX1 allo act. MrgX1-HEK293, Fluo-4 calcium fluorescence, FDSS. activation (ratio percentage), % at 10 µM. 1,200 tested, 13% active;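 active means ratio at least 3 SD above the weak peptide control, stable starting fluorescence, no direct agonism earlier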;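 further: compound followed by low BAM8-22 agonist challenge near EC20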
MrgX1 ant reconf: human MrgX1 receptor antagonism, re-confirmation screen; shares compounds with MrgX1 antagonist; MrgX1-HEK293, BAM8-22 calcium flux, Fluo-4; hits give low values; remaining BAM8-22 calcium response % of control (hits give low values), % at 10 µM; 2,300 tested, 19% active; AID 602420;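 active means remaining agonist calcium response no higher than 100% minus 3 SD of agonist-only control wells, with starting fluorescence near control levels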;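 further: agonist BAM8-22 given at a near maximal EC90 to ECmax level; peak minus minimum fluorescence divided by baseline after agonist addition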
HEK293 Ca flux: activity in parental HEK293 cells lacking MrgX1; shares compounds with MrgX1 antagonist; Fluo-4 calcium fluorescence, FDSS; fluorescence ratio F(max-min)/F0 at 10 µM; 4,000 tested, 2% active; AID 624111;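 active means duplicate-averaged calcium fluorescence ratio at least three times the standard deviation of buffer wells, a nonspecific response in parental cells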
HEK293 Ca counter: activity in parental HEK293 cells without MrgX1; shares compounds with MrgX1 antagonist; parental HEK293 calcium flux, Fluo-4 fluorescence ratio; hits give high values; fluorescence ratio F(max-min)/F0 at 10 µM; 4,000 tested, 0.4% active; AID 624114;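 active means calcium fluorescence ratio, averaged over duplicates, at least 3 SD of the buffer-well ratio, meaning a nonspecific response in receptor-free cells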;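 further: untransfected parental HEK293 lacking MrgX1 used as counterscreen for MrgX1 allosteric activators; fluorescence change taken during the second addition on a kinetic imager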
HEK293 Ca cntr2: counter-screen for MrgX1 activators: effect in parental HEK293 cells; Fluo-4 calcium fluorescence (FDSS); hits give high values; AID 624115; 4,000 tested, 8.7% active; fluorescence ratio F(max-min)/F0 at 10 µM; shares compounds with MrgX1 antagonist;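 active means calcium fluorescence ratio at least three times the spread of buffer wells, meaning a non-specific response in parental cells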
Starred values were filed as active, the others as inactive; i = inactive; x = no result given.

SMILES	RGS4 pot	MrgX1 agonist	MrgX1 antagonist	RGS4 inh	PHOSPHO1 inh	MrgX1 allo act	RGS4 block valid	M3R Ca ctr	RGS4 inh ctr2	MrgX1 ag reconf	HEK293 Ca flux	HEK293 Ca counter	HEK293 Ca cntr2	others
O=C(CCCN1Cc2ccccc2C1)c1ccc(F)cc1	i	37.8*	i	i	11.5	i	x	x	x	145.1%*	i	i	i
Cc1[nH]nc(-c2ccc(O)cc2O)c1Oc1ccccc1	i	28.2*	i	i	37.3	i	x	x	x	179.3%*	i	i	i
Cc1cccn2c(=O)c(C=Nc3ccc(Cl)cc3)c(NCCO)nc12	i	i	i	i	8.7	i	x	x	x	x	x	x	x
CCOc1cc(/C=C2\C(=O)ON=C2c2ccccc2)cc(Br)c1O	i	82.6*	i	i	33.0	i	i	i	322.0%*	i	i	i	i
O=C1/C(=C\c2ccc(O)c(O)c2)SC(=S)N1Cc1ccccc1	i	i	-12*	13.9*	39.4	i	15.5%*	36.5%*	41.5%*	x	0.306*	i	i	MrgX1 ant reconf=i
COc1cc(/C=C2\C(=O)ON=C2c2ccccc2)cc(Br)c1O	i	78.2*	i	4.69*	33.0	i	9.5%*	i	281.0%*	i	i	i	i
CCN(CC)c1ccc(/C=C(/C#N)c2nc3ccccc3[nH]2)c(OC(C)C)c1	i	i	i	i	27.6	i	x	x	x	x	x	x	x
O=C1c2ccccc2S(=O)(=O)c2cc(C(=O)N(c3ccccn3)c3ccccn3)ccc21	i	41.4*	i	4.87*	-22.8	i	14.0%*	34.0%*	135.0%*	652.6%*	i	i	126*
COc1ccc(-c2csc(NC(=O)CSc3nc(C)cs3)n2)cc1	i	i	i	i	x	i	x	x	x	x	x	x	x
Cc1nn(CCC(=O)NNC(=S)Nc2ccc(Cl)cc2)c(C)c1[N+](=O)[O-]	i	i	i	i	-5.8	i	x	x	x	x	x	x	x
CCOC(=O)c1c(NC(=O)COC(=O)CNC(=O)c2ccc(Cl)cc2Cl)sc(C(=O)N(C)C)c1C	i	i	i	i	x	i	x	x	x	x	x	x	x
COCCNC(=S)N(CCO)Cc1cc2cc3c(cc2[nH]c1=O)OCO3	i	i	i	i	15.6	i	i	i	i	x	x	x	x
Cc1ccccc1OCc1nnc(SCc2nc3ccccc3c(=O)[nH]2)n1C	i	i	i	i	36.5	i	x	x	x	x	x	x	x
Cc1cccc(OC(=O)Cn2c(C(F)(F)F)nc3ccccc32)c1	i	i	i	i	23.8	i	x	x	x	x	x	x	x
CCN(CC)CCNC(=O)c1ccc(NC(=O)c2cccc(-n3cnnn3)c2)cc1	i	i	i	i	x	i	x	x	x	x	x	x	x
COc1cc(/C=C2/C(=O)NN(c3cccc(Cl)c3)C2=O)cc(OC)c1O	i	79.3*	i	i	39.1	i	x	i	106.5%*	420.7%*	i	i	84.1*
Cc1ccc(-c2c[n+](CC(=O)OCc3ccccc3)c3n2CCC3)cc1	i	i	i	i	2.6	i	x	x	x	x	x	x	x
CC(CC(=O)O)Nc1ccccc1O (stereo not drawn)	i	i	i	i	36.7	i	x	x	x	x	x	x	x
Cc1c(-c2nc(N)nc(Nc3ccccc3F)n2)oc2ccccc12	i	i	i	i	-16.3	16.5*	x	i	i	x	i	i	i	MrgX1 allo conf=58.5%*
CCOC(=O)C(=O)C1=C(N2CCOCC2)/C(=C\c2ccc(F)cc2)CC1	i	26.8*	i	7.7*	9.8	i	7.0%*	i	21.0%*	219.9%*	i	i	45.4*
CCOC(=O)C1=C(O)/C(=C\c2cccc(OC)c2)N=C1C	i	31.8*	i	13.9*	-5.3	i	47.0%*	i	i	158.3%*	i	i	i
CCOC(=O)[C@@H]1[C@H]2COc3ccccc3[C@H]2N2C(=O)N(c3ccc(OC)cc3)C(=O)[C@]12C	i	i	-6.32*	i	-35.5	i	i	i	i	x	i	i	i	MrgX1 ant reconf=i
CCOC(=O)[C@@H]1[C@H]2COc3ccccc3[C@@H]2N2C(=O)N(c3cccc(C)c3)C(=O)[C@]12C	i	i	-5.8*	i	4.0	i	i	i	i	x	i	i	i	MrgX1 ant reconf=i
O=C(CN1C(=O)CC(c2ccco2)Sc2ccccc21)NC1CCCCC1 (stereo not drawn)	i	i	i	i	27.7	i	x	x	x	x	x	x	x
O=C(c1cc2n(n1)C(C(F)(F)F)CC(c1ccco1)N2)N1CCc2ccccc2C1 (stereo not drawn)	i	i	i	5.16*	-14.1	i	8.0%*	i	28.0%*	x	x	x	x
